Target: Monoacylglycerol lipase ABHD6 (Mus musculus) (UniProt Q8R2Y0)
Experiment: brain ABHD6 inhibition after oral dosing, late-stage follow-up, in vivo study for DAGLb inhibitor project, gel-based competitive ABPP, fluorescence, mouse, set 2 (AID 602343)
Details: stronger effect = higher value
In short: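 detection = in-gel fluorescence band density | test system = mouse brain membrane ABHD6, in vivo dosing | quantity = membrane protein 1 mg/mL | schedule = Brains taken 4 h post-dose, probe labeling 30 min at 37 °C | benchmarks = vehicle high, gel background low | repeats = one replicate per group | read-out = % inhibition vs vehicle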

[1] = dose or concentration not given here
[2] = measured here: inhibition at 1 mg/kg p.o.
[3] = measured here: inhibition at 5 mg/kg p.o.

Sequence of Monoacylglycerol lipase ABHD6 (Mus musculus) (Q8R2Y0 whole entry, looked up): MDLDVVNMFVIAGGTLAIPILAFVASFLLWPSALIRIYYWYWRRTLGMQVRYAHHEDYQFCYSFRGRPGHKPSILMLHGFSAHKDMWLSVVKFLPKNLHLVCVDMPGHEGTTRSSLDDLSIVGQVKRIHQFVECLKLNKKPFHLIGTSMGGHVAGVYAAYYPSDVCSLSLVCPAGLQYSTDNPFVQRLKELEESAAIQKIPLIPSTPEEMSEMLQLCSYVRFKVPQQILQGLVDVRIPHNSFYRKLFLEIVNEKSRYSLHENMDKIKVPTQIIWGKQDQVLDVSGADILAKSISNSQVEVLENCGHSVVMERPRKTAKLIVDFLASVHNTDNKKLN

| Compound | inhibition [1] | inhibition [2] | inhibition [3] |
| --- | --- | --- | --- |
| COc1ccccc1-c1ccc(-c2cn(C(=O)N3CCCCC3Cc3ccccc3)nn2)cc1 (centres undefined) | 99% | 30% | 95% |
| O=C(N1CCCCC1Cc1ccccc1)n1cc(-c2ccc(-c3ccccc3)cc2)nn1 (centres undefined) | 100% | 0% | 99% |
| COc1ccc(-c2ccc(-c3cn(C(=O)N4CCCCC4c4ccccc4)nn3)cc2)cc1 (centres undefined) | 99% | 55% | 55% |

Reference: PubChem BioAssay AID602343 (The Scripps Research Institute Molecular Screening Center, 2012)
